Converted amounts (≈) assume the structure as drawn. The source made the active and inactive calls. No cut-off for these calls is given here.
Columns and labels:
[1] = molecular target: T1, Induced myeloid leukemia cell differentiation protein Mcl-1 (Homo sapiens, UniProt Q07820); test: Binding affinity to his-tagged Mcl-1 (unknown origin) expressed in Escherichia coli BL21 (DE3) cells by ITC analysis
How it was run: (§1)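 Isothermal titration calorimetry at 25 °C in 20 mM Tris pH 8.0, 150 mM NaCl, 1% DMSO; twelve 3 μL injections of 300 μM ligand into 30 μM protein. Heats corrected against buffer-only titrations run the same way, and Kd obtained by integrating the raw data and fitting to a one-site model.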

[2] = molecular target: Induced myeloid leukemia cell differentiation protein Mcl-1 (Homo sapiens, UniProt Q07820, R263A); test: Binding affinity to his-tagged Mcl-1 R263A mutant (unknown origin) expressed in Escherichia coli BL21 (DE3) cells by ITC analysis; how it was run: as §1
Bcl-2-like protein 1 = Bcl-2-like protein 1 (Homo sapiens, UniProt Q07817); test: Binding affinity to Bcl-xL (unknown origin)
MCF7 = test: Induction of apoptosis in human MCF7 cells after 48 hrs by annexin V flow cytometry; format: functional, cell-based; details: MCF7, 48 h
How it was run: (§2)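 Cells exposed to graded concentrations of ligand for 48 h; percentage of apoptotic cells measured by Annexin V flow cytometry, and IC50 taken from the concentration–response.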

HL-60 = test: Induction of apoptosis in human HL60 cells after 48 hrs by annexin V flow cytometry; format: functional, cell-based; details: HL-60, 48 h; how it was run: as §2
H22 = test: Induction of apoptosis in mouse H22 cells after 48 hrs by annexin V flow cytometry; format: functional, cell-based; details: H22, 48 h; how it was run: as §2
NCI-H23 [3] = test: Ratio of IC50 for human HL60 cells to IC50 for human NCI-H23 cells; format: functional
[4] = molecular target: Apoptosis regulator Bcl-2 (Homo sapiens) (UniProt P10415); test: Binding affinity to recombinant human Bcl-2
[5] = molecular target: T1, Induced myeloid leukemia cell differentiation protein Mcl-1; test: Binding affinity to Mcl-1 (unknown origin) by two-dimensional [15N/1H] NMR analysis
[6] = Solubility of the compound in 100 % ethanol by HPLC analysis; format: physicochemical
NCI-H23 [7] = test: Induction of apoptosis in human NCI-H23 cells after 48 hrs by annexin V flow cytometry; format: functional, cell-based; details: NCI-H23, 48 h; how it was run: as §2
[8] = Solubility of the compound in 9:1 ratio of water:ethanol by HPLC analysis; format: physicochemical; details: 9:1 water:ethanol

Sequence of Induced myeloid leukemia cell differentiation protein Mcl-1 (Homo sapiens, UniProt Q07820, R263A) (Q07820 whole entry R263A): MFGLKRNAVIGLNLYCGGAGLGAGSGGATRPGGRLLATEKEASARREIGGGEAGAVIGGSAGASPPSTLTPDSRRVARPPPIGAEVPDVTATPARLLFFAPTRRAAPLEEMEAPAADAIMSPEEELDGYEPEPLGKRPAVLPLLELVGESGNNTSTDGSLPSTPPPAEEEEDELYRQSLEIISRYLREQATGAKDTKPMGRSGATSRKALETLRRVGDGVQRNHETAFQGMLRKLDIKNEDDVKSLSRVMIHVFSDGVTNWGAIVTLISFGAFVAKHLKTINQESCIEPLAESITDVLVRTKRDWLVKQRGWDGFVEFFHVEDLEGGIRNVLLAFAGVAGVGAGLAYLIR
Sequence of Bcl-2-like protein 1 (Q07817 whole entry): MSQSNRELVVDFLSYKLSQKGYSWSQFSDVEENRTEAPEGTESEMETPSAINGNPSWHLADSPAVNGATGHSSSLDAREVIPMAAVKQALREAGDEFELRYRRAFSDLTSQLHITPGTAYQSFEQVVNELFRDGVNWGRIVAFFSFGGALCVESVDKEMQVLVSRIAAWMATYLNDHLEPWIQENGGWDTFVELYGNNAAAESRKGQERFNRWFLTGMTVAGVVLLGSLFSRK
T1 sequence (Q07820 whole entry): as the sequence (Q07820 whole entry R263A) above, with A263R counted along it
Sequence of Apoptosis regulator Bcl-2 (Homo sapiens) (P10415 whole entry): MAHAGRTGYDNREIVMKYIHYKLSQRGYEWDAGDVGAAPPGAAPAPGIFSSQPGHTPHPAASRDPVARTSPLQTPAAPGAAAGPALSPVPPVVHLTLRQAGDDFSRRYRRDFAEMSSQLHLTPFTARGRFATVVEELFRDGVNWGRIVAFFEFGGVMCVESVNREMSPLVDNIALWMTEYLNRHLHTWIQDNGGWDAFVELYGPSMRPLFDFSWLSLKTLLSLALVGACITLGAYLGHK

Row | Structure (SMILES) | Kd ([1]; read-out: Kd) | Kd ([1]; read-out: pKd (converted)) | also measured
1 | COc1ccc(Oc2ccc3c(=C(C#N)C#N)c(=O)c4cccc2c43)cc1 | 4.93 µM | 4.9 µM | 
2 | N#CC(C#N)=c1c(=O)c2cccc3cccc1c32 | 52.3 µM | 52.5 µM | Kd [2]: 51.4 µM
3 | N#CCC(N)=O [CYANOACETAMIDE] | 13.5 µM | 13.5 µM | Kd [2]: > 1000 µM
4 | NC(=O)c1ccccc1C(=O)c1ccc(Sc2ccc(Cl)cc2)c([N+](=O)[O-])c1 |  |  | Ki (Bcl-2-like protein 1): 0.5 µM
5 | C1CSCCN1 [THIOMORPHOLINE] | > 1000 µM |  | 
6 | O=C(Nc1cc(S(=O)(=O)c2ccc(Cl)cc2)ccc1Cl)c1cc(Cl)cc(Br)c1O |  |  | Ki (Bcl-2-like protein 1): 4.1 µM
7 | Cc1cc2c(C(C)C)c(O)c(O)c(C=O)c2c(O)c1-c1c(C)cc2c(C(C)C)c(O)c(O)c(C=O)c2c1O [GOSSYPOL] | 2.65 µM | 2.63 µM | 
8 | CCC(C)(C)c1ccc(Oc2ccc3c(=C(C#N)C#N)c(=O)c4cccc2c43)cc1 | 1.45 µM | 1.45 µM | 
9 | N#Cc1c(-c2ccc3c(c2)OCO3)cc(-c2ccccc2O)[nH]c1=O |  |  | Ki (Bcl-2-like protein 1): 5.1 µM
10 | COC1=CC(c2cc3ccccc3[nH]2)=N/C1=C/c1[nH]cc(C)c1C |  |  | Ki (Bcl-2-like protein 1): 4.69 µM
11 | O=C1C(=O)c2cccc3cccc1c23 [ACENAPHTHOQUINONE] | 325 µM | 324 µM | 
12 | CNC(=O)CC#N | 8.27 µM | 8.32 µM | 
13 | CCCC(CSc1ccccc1)Nc1ccc(S(=O)(=O)NC(=O)c2ccc(N3CCN(Cc4ccccc4-c4ccc(Cl)cc4)CC3)cc2)cc1[N+](=O)[O-] (configuration not stated) |  |  | Ki (Bcl-2-like protein 1): 0.021 µM

More lines, main results first:

Row | Kd ([1]; read-out: Kd) | Kd ([1]; read-out: pKd (converted)) | Structure (SMILES) | also measured
14 | 2.21 µM | 2.19 µM | N#C/C(=C\c1ccccc1)C(N)=O | 
15 | 6.65 µM | 6.61 µM | CCNC(=O)CC#N | 
16 | 4.24 µM | 4.27 µM | N#CC(C#N)=c1c(=O)c2cccc3c(Oc4ccc(Cl)cc4)ccc1c32 | 
17 | 1.06 µM | 1.07 µM | N#C/C(=C\C=C\c1ccccc1)C(N)=O | Kd [2]: 46.2 µM
18 | 1.83 µM | 1.82 µM | N#CC1=C2C(=NC1=O)c1cccc3cccc2c13 | 
19 | 4.28 µM | 4.27 µM | CCCNC(=O)CC#N | 
20 | 0.16 µM | 0.158 µM | N#C/C(=C\C=C\c1ccccc1)C(=O)NCc1ccccc1 | IC50 (MCF7): 5.4 µM; IC50 (HL-60): 47.2 µM; IC50 (H22): 3.2 µM; Ratio IC50 (NCI-H23 [3]): 100; Activity [4]: inactive; Activity [5]: Active; solubility [6]: 4000 µg/mL (≈ 13.9 mM); IC50 (NCI-H23 [7]): 380 nM; solubility [8]: 200 µg/mL; Kd [2]: 6.72 µM
21 | 1.58 µM | 1.58 µM | N#CCC(=O)NCc1ccccc1 | Kd [2]: 90.8 µM
22 | 3.71 µM | 3.72 µM | CC(C)c1ccc(Oc2ccc3c(=C(C#N)C#N)c(=O)c4cccc2c43)cc1 | 

— ChEMBL document CHEMBL2331511, “Novel soluble myeloid cell leukemia sequence 1 (Mcl-1) inhibitor (E,E)-2-(benzylaminocarbonyl)-3-styrylacrylonitrile (4g) developed using a fragment-based approach” (Eur J Med Chem, 2013)
